Assay outcomes (PubChem)
BB579 growth dn: growth inhibitors of yeast BB579 in restrictive medium, primary screen, yeast lifespan-shortening project, S. cerevisiae; OD615, 48 h; inhibition, % at 10 µM; 140,000 compounds, 0.51% hits; AID 804, 2007;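 active means inhibition above a set limit, 3 SD over the mean compound inhibition, cut at about 44% in these data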
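Test system: Saccharomyces cerevisiae DeaD strain BB579, replicative lifespan model yeast | Buffer or medium: Restrictive CSMM-D medium | Doses: One dose, 10 µM compound with 0.25% DMSO | Incubation: 48 h exposure, 30 °C | Detection: Culture absorbance at 615 nm | Control set: Amphotericin B at 10 µg/mL as positive control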
MT stabilize HCS: microtubule stabilizers in HeLa cells, primary screen, imaging, high-content imaging. HeLa tubulin immunostaining HCS, 24 h; share of cells brighter than vehicle mean+2SD. 200,000 compounds, 0.83% hits. % tubulin-high responders, % at 10 µM;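 active means plate Z-score above 3 for both tubulin-high and condensed-nucleus cell shares, with cell loss under 80%, at 10 µM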;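 further: anti alpha tubulin signal scored within the nucleus-defined area of each cell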
Efa HMGR inh: inhibitors of E. faecalis class II HMGR, primary screen, biochemical, Enterococcus faecalis. HMG-CoA reductase (Enterococcus faecalis, mvaE). 190,000 compounds, 0.41% hits. inhibition, % at 10 µM. purified E. faecalis HMGR, NADPH absorbance 340 nm kinetic;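 active means inhibition above a set limit, the median over all tested compounds plus 3 SD, cut at about 9.5% in these data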;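 further: enzyme runs in reverse so mevalonate oxidation gives rising NADPH absorbance; 0% = complete reaction with DMSO and 100% = background rate lacking mevalonate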
bCat nuc transl: modulators of beta-catenin nuclear translocation, primary screen, imaging, HeLa cells, immunofluorescence, high-content; nuclear translocation activity, % at 5 µM; 190,000 compounds, 0.3% hits; AID 1665, 2009;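 active means nuclear translocation activity above 50% at 5 µM, with a well cell count of 50 or more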;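 further: per-cell ratio of nuclear to cytoplasmic median beta-catenin stain intensity; plate controls were DMSO negative control for no effect and GSK-3 inhibitor IX positive control for full effect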
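Test system: HeLa cells, endogenous beta-catenin; Compound: single 5 µM dose plus 0.02–20 µM confirmation series; Times: compound exposure 24 h at 37°C; Signal: fluorescence imaging of beta-catenin antibody stain plus DAPI; Read-out: % activation, nuclear-to-cytoplasmic median beta-catenin signal ratio per cell.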
RAM network inh: inhibitors of the yeast RAM network, primary screen, dse1pr::URA3 reporter, 5-FOA selection; S. cerevisiae dse1pr::URA3 reporter, 5-FOA growth OD615, 2 d; analog-sensitive cbk1-as2 kinase mutant strain; inhibition, % at 50 µM; 190,000 compounds, 1.8% hits; AID 868, 2007;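 active means inhibition above a set limit, 3 SD over mean compound inhibition, cut at about 8.4% in these data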;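 further: 0% = DMSO-only wells with no growth and 100% = 10 µM 1-NA-PP1 full growth; inhibition rescues growth on 5-FOA so higher OD means more RAM inhibition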
Yeast life ext: compounds extending yeast replicative lifespan, primary screen, S. cerevisiae, OD615 | S. cerevisiae growth with nicotinamide; deaD strain in restrictive glucose medium | inhibition of the nicotinamide effect, % at 10 µM | 130,000 compounds, 0.68% hits | AID 775, 2007;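 active means inhibition above a set limit, placed 3 SD over the median of all compounds, cut at about 26% in these data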;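 further: 0% = nicotinamide-treated wells and 100% = cells grown without nicotinamide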
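Test system: DeaD-strain S. cerevisiae / Buffer or medium: restrictive glucose medium / Also added: nicotinamide 1.5 mM / Doses: one concentration, 10 µM, DMSO 0.25% / Schedule: 48 h at 30 °C / Signal: OD615 measurement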
The depositor's hits bear a star; · = no result given. Hits are enriched below; roughly 3.5% of the tested compounds scored in any of these assays.

SMILES	BB579 growth dn	MT stabilize HCS	Efa HMGR inh	bCat nuc transl	RAM network inh	Yeast life ext
O=C(N/C(=C/c1cn(-c2ccccc2)nc1-c1ccccc1)C(=O)N1CCOCC1)c1ccc(Cl)cc1Cl	-63	2	-5	0	8.9*	6
C=COCCNC(=S)N1CCOCCOCCN(C(=S)NCCOC=C)CCOCCOCC1	·	2	3	-1	2	·
C=CCNC(=S)N1CCN(C2CCCCC2)CC1	·	·	·	1	·	·
CCc1ccc(CN(C)C(=O)CCc2nnc(COc3ccccc3)o2)cc1	·	2	·	0	1	·
Cc1[nH]oc(=O)c1N=Nc1c(Cl)cccc1Cl	2	2	-4	-2	-1	37*
O=C1NC2c3ccccc3C(=O)N2c2c1cnn2-c1ccccc1 (stereo not drawn)	-43	11*	6	-2	3	13
COCCOC(=O)c1[nH]c2c(c1C)C(=O)CC(c1cc(OC)ccc1OC)C2 (stereo not drawn)	-49	4	-2	1	2	-1
Cc1ccccc1OC(=O)n1c(=S)oc2cc(Cl)ccc21	-34	1	1	-2	-1	80*
CCc1cc(C(=O)c2ccc(C)cc2)c(NC(=O)CCl)s1	-46	3	1	-1	9.2*	-1
Cn1c(=O)c2c(ncn2CC(O)CNc2ccc(F)cc2)n(C)c1=O (stereo not drawn)	·	·	·	1	·	·
CC(=O)Oc1ccc2c(=O)c(Oc3ccccc3)coc2c1OC(C)=O	-25	1	2	-4	2	4
CN1C(=O)c2oc3ccccc3c(=O)c2C1c1ccccn1 (stereo not drawn)	-5	3	-1	0	0	31*
CCCCCCSc1nc(O)c(C2OC(=O)c3c2ccc(OC)c3OC)c(=O)n1-c1ccccc1 (stereo not drawn)	-26	1	0	·	8.6*	2
CCOc1ccc(S(=O)(=O)n2cc(-c3ccc(F)cc3)c(N)n2)cc1	-7	3	-1	·	6	-4
O=[N+]([O-])/C(=C\Nc1ccccc1Cl)S(=O)(=O)c1ccccc1	-9	2	18*	0	1	-14
COc1ccc(/C=C(/C(=O)c2ccc(Cl)cc2Cl)n2cncn2)cc1	-12	3	0	0	-2	43*
Oc1ccc(-c2csc(-c3cccnc3)n2)c(O)c1	·	12*	-9	25	3	·
CCCOc1ccc(C(=O)CCNc2cccc(Cl)c2)cc1	·	1	-1	1	9.8*	·
Cn1c(CNC(=O)c2ccco2)nnc1SCC(=O)Nc1c(F)cc(F)cc1Br	·	3	-1	0	1	·
O=c1c(-c2ccccc2)nc(-c2ccccc2)cn1O	49*	1	-3	4	1	-4
CCCCOC(=O)CSc1nc2c(cc1C#N)C(=O)CC(C)(C)C2	-18	3	0	-1	1	22
O=C(CCn1cnc(-c2ccccc2)c1-c1ccccc1)N/N=C/c1ccccc1O	-16	7	3	-3	3	-3
O=C(O)c1cccc(N/N=C/c2sc(N3CCOCC3)nc2-c2ccccc2)c1	-1	2	-3	0	1	-3
FC(F)(F)c1cc(-c2ccco2)nc(-n2nc(C(F)(F)F)cc2C2CC2)n1	-9	5	0	3	9.1*	-19
COc1ccc(-c2cn3cccnc3n2)cc1Br	-25	2	0	1	1	-7
CC(C)c1ccc(C2NC(=O)CCC2[N+](=O)[O-])cc1 (stereo not drawn)	·	1	10*	0	0	·
O=C(NC(C(=O)N/N=C/c1cccnc1)c1n[nH]c(=O)c2ccccc12)c1ccccc1 (stereo not drawn)	·	·	·	0	·	·
CC(C)OC(=O)c1cn(-c2ccccc2)nc1-c1ccc2c(c1)OCCO2	1	1	-1	·	11*	-2
c1ccc2nc3ccccc3nc2c1	60*	2	-8	-2	0	-8
